What was measured:
Type in all cases: functional
[1] = test system: NCI-H460; experiment: Anticancer activity against human NCI-H460 cells assessed as cell growth at 100 uM after 48 hrs by sulforhodamine B assay; conditions: NCI-H460, 48 h, read-out: Activity
[2] = test system: MCF7; experiment: Anticancer activity against human MCF7 cells assessed as cell growth at 100 uM after 48 hrs by sulforhodamine B assay; conditions: MCF7, 48 h, read-out: Activity
[3] = test system: SF-268; experiment: Anticancer activity against human SF268 cells assessed as cell growth at 100 uM after 48 hrs by sulforhodamine B assay; conditions: SF-268, 48 h, read-out: Activity
[4] = test system: CCRF-CEM; experiment: Growth inhibition of human CCRF-CEM cells after 48 hrs by sulforhodamine B assay
Summary of the method: (§1)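 NCI 60-human-tumor-cell-line panel, with compounds tested over a 5-log dose range. Values are taken from dose-response curves as log10 molar concentrations: GI50 is 50% net growth inhibition, TGI is total growth inhibition, and LC50 is 50% net cell death.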

[5] = test system: SR; experiment: Growth inhibition of human SR cells after 48 hrs by sulforhodamine B assay
Summary of the method: (§2)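 Run in the NCI 60-human-tumour-cell-line panel, tested over a 5-log dose range. Dose–response curves gave three values per cell line, each as a log10 molar concentration: GI50 (50% inhibition of net cell growth), TGI (total inhibition of net growth) and LC50 (50% net cell death). The mean graph midpoint is the arithmetic mean over all lines, with insensitive lines entered at the highest concentration tested.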

[6] = test system: MOLT-4; experiment: Growth inhibition of human MOLT4 cells after 48 hrs by sulforhodamine B assay; conditions: MOLT-4, 48 h; summary of the method: as §1
[7] = test system: NCI-H226; experiment: Growth inhibition of human NCI-H226 cells after 48 hrs by sulforhodamine B assay; conditions: NCI-H226, 48 h; summary of the method: as §1
[8] = test system: NCI-H460; experiment: Growth inhibition of human NCI-H460 cells after 48 hrs by sulforhodamine B assay; conditions: NCI-H460, 48 h; summary of the method: as §1
[9] = test system: KM12; experiment: Growth inhibition of human KM12 cells after 48 hrs by sulforhodamine B assay; conditions: KM12, 48 h; summary of the method: as §1
[10] = test system: SF-268; experiment: Growth inhibition of human SF268 cells after 48 hrs by sulforhodamine B assay; conditions: SF-268, 48 h; summary of the method: as §1
[11] = test system: SF-539; experiment: Growth inhibition of human SF539 cells after 48 hrs by sulforhodamine B assay; conditions: SF-539, 48 h; summary of the method: as §1
[12] = test system: LOX IMVI; experiment: Growth inhibition of human LOXIMVI cells after 48 hrs by sulforhodamine B assay; summary of the method: as §1
[13] = test system: Malme-3M; experiment: Growth inhibition of human MALME-3M cells after 48 hrs by sulforhodamine B assay; summary of the method: as §1
[14] = test system: SK-MEL-2; experiment: Growth inhibition of human SK-MEL-2 cells after 48 hrs by sulforhodamine B assay; conditions: SK-MEL-2, 48 h; summary of the method: as §1
[15] = test system: SK-MEL-28; experiment: Growth inhibition of human SK-MEL-28 cells after 48 hrs by sulforhodamine B assay; conditions: SK-MEL-28, 48 h; summary of the method: as §1
[16] = test system: SK-MEL-5; experiment: Growth inhibition of human SK-MEL-5 cells after 48 hrs by sulforhodamine B assay; conditions: SK-MEL-5, 48 h; summary of the method: as §1
[17] = test system: UACC-62; experiment: Growth inhibition of human UACC62 cells after 48 hrs by sulforhodamine B assay; conditions: UACC-62, 48 h; summary of the method: as §2
[18] = test system: IGROV-1; experiment: Growth inhibition of human IGROV1 cells after 48 hrs by sulforhodamine B assay; conditions: IGROV-1, 48 h; summary of the method: as §1
[19] = test system: A498; experiment: Growth inhibition of human A498 cells after 48 hrs by sulforhodamine B assay; conditions: A498, 48 h; summary of the method: as §1
[20] = test system: ACHN; experiment: Growth inhibition of human ACHN cells after 48 hrs by sulforhodamine B assay
[21] = test system: RXF 393; experiment: Growth inhibition of human RXF393 cells after 48 hrs by sulforhodamine B assay; conditions: RXF 393, 48 h; summary of the method: as §1
[22] = test system: SN12C; experiment: Growth inhibition of human SN12C cells after 48 hrs by sulforhodamine B assay; summary of the method: as §2
[23] = test system: PC-3; experiment: Growth inhibition of human PC3 cells after 48 hrs by sulforhodamine B assay; conditions: PC-3, 48 h; summary of the method: as §1
[24] = test system: DU-145; experiment: Growth inhibition of human DU145 cells after 48 hrs by sulforhodamine B assay; conditions: DU-145, 48 h; summary of the method: as §1
[25] = Growth inhibition of human Hs 578T cells after 48 hrs by sulforhodamine B assay; summary of the method: as §1
[26] = test system: MCF7; experiment: Growth inhibition of human MCF7 cells after 48 hrs by sulforhodamine B assay; conditions: MCF7, 48 h; summary of the method: as §1
[27] = read-out: pLC50 (the source's name) (converted)

Nc1cc(N)c2nc(-c3ccccc3)c(Sc3ccc(Cl)c(Cl)c3)nc2c1
growth at 100 µM [1]: 0% | growth at 100 µM [2]: 12% | growth at 100 µM [3]: 11% | GI50 [4]: 2510 nM | LC50 [4]: > 100 µM | TGI ([4]; read-out: pTGI (converted)): > 100 µM | GI50 [5]: 4.68 µM | LC50 (concentration giving 50% net cell death) [5]: > 100 µM | TGI ([5]; read-out: pTGI (converted)): 35.5 µM | GI50 [6]: 4.07 µM | LC50 [6]: > 100 µM | TGI ([6]; read-out: pTGI (converted)): > 100 µM | GI50 [7]: 3.02 µM | LC50 [7]: > 100 µM | TGI ([7]; read-out: pTGI (converted)): 9.12 µM | GI50 [8]: 10.5 µM | LC50 (50% net cell kill) [8]: > 100 µM | TGI ([8]; read-out: pTGI (converted)): 33.9 µM | GI50 [9]: 11.2 µM | LC50 (50% net cell kill) [9]: > 100 µM | TGI ([9]; read-out: pTGI (converted)): > 100 µM | GI50 [10]: 13.8 µM | LC50 [10]: > 100 µM | TGI ([10]; read-out: pTGI (converted)): 51.3 µM | GI50 [11]: 14.5 µM | LC50 [11]: > 100 µM | TGI ([11]; read-out: pTGI (converted)): 41.7 µM | GI50 [12]: 7.41 µM | LC50 [12]: 72.4 µM | TGI ([12]; read-out: pTGI (converted)): 24.5 µM | GI50 [13]: 19.5 µM | CC50 [13, 27]: > 100 µM | TGI ([13]; read-out: pTGI (converted)): 50.1 µM | GI50 [14]: 6.17 µM | CC50 [14, 27]: > 100 µM | TGI ([14]; read-out: pTGI (converted)): 30.9 µM | GI50 [15]: 13.8 µM | CC50 [15, 27]: > 100 µM | TGI ([15]; read-out: pTGI (converted)): 57.5 µM | GI50 [16]: 21.4 µM | CC50 [16, 27]: > 100 µM | TGI ([16]; read-out: pTGI (converted)): 95.5 µM | GI50 [17]: 6.76 µM | CC50 [17, 27]: > 100 µM | TGI ([17]; read-out: pTGI (converted)): 42.7 µM | GI50 [18]: 2950 nM | CC50 [18, 27]: > 100 µM | TGI ([18]; read-out: pTGI (converted)): 27.5 µM | GI50 [19]: 17 µM | CC50 [19, 27]: 57.5 µM | TGI ([19]; read-out: pTGI (converted)): 30.9 µM | GI50 [20]: 1700 nM | CC50 [20, 27]: 5.62 µM | TGI ([20]; read-out: pTGI (converted)): 3.09 µM | GI50 [21]: 12.3 µM | CC50 [21, 27]: 60.3 µM | TGI ([21]; read-out: pTGI (converted)): 26.9 µM | GI50 [22]: 7.59 µM | CC50 [22, 27]: 64.6 µM | TGI ([22]; read-out: pTGI (converted)): 23.4 µM | GI50 [23]: 3.47 µM | CC50 [23, 27]: > 100 µM | TGI ([23]; read-out: pTGI (converted)): 15.5 µM | GI50 [24]: 1510 nM | CC50 [24, 27]: 9.77 µM | TGI ([24]; read-out: pTGI (converted)): 3.8 µM | GI50 [25]: 30.2 µM | CC50 [25, 27]: > 100 µM | TGI ([25]; read-out: pTGI (converted)): > 100 µM | GI50 [26]: 5.25 µM | CC50 [26, 27]: > 100 µM | TGI ([26]; read-out: pTGI (converted)): 38 µM

Source: ChEMBL document CHEMBL1137710, “Synthesis and in vitro antitumor activity of new quinoxaline derivatives” (2009)
